Laboratory results as given in ChEMBL document CHEMBL4715736, “Identification of anticancer agents based on the thieno[2,3-b]pyridine and 1H-pyrazole molecular scaffolds” (2016).

Key:
Format in all cases: functional
[1] = system: BT-549; test: Growth inhibition of human BT-549 cells assessed as cell growth at 1 uM incubated for 48 hrs by sulforhodamine B assay relative to control; details: read-out: Activity
[2] = system: MCF7; test: Growth inhibition of human MCF7 cells assessed as cell growth at 0.01 uM incubated for 48 hrs by sulforhodamine B assay relative to control; details: read-out: Activity
[3] = system: NCI-H322M; test: Growth inhibition of human NCI-H322M cells assessed as cell growth at 0.1 uM incubated for 48 hrs by sulforhodamine B assay relative to control; details: read-out: Activity
[4] = system: MOLT-4; test: Growth inhibition of human MOLT-4 cells assessed as cell growth at 0.01 uM incubated for 48 hrs by sulforhodamine B assay relative to control; details: read-out: Activity
[5] = system: HOP-62; test: Growth inhibition of human HOP-62 cells assessed as cell growth at 100 uM incubated for 48 hrs by sulforhodamine B assay relative to control; details: read-out: Activity
[6] = system: SF-268; test: Growth inhibition of human SF-268 cells assessed as cell growth at 100 uM incubated for 48 hrs by sulforhodamine B assay relative to control; details: read-out: Activity
[7] = system: M14; test: Growth inhibition of human M14 cells assessed as cell growth at 1 uM incubated for 48 hrs by sulforhodamine B assay relative to control; details: read-out: Activity
[8] = system: SR; test: Growth inhibition of human SR cells incubated for 48 hrs by sulforhodamine B assay
Outline: (§1)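 NCI DTP 60-line human tumour panel. Dose-response curves were run only for ligands active in the initial 10 µM screen. GI50 (concentration giving 50% of maximal inhibition of proliferation) and TGI (concentration giving total growth inhibition) were derived from these curves.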

[9] = system: LOX IMVI; test: Growth inhibition of human LOX IMVI cells incubated for 48 hrs by sulforhodamine B assay
Outline: (§2)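 NCI60 panel at the NCI Developmental Therapeutics Program. Only compounds active in the 10 µM screen went to dose-response testing. GI50, the concentration giving 50% of maximal inhibition of proliferation, and TGI, the concentration giving total growth inhibition, were derived from the dose-response curves.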

[10] = system: T47D; test: Growth inhibition of human T47D cells assessed as cell growth at 0.01 uM incubated for 48 hrs by sulforhodamine B assay relative to control; details: read-out: Activity
[11] = system: OVCAR-5; test: Growth inhibition of human OVCAR-5 cells assessed as cell growth at 1 uM incubated for 48 hrs by sulforhodamine B assay relative to control; details: read-out: Activity
[12] = system: OVCAR-5; test: Growth inhibition of human OVCAR-5 cells assessed as cell growth at 100 uM incubated for 48 hrs by sulforhodamine B assay relative to control; details: read-out: Activity
[13] = system: NCI-H322M; test: Growth inhibition of human NCI-H322M cells incubated for 48 hrs by sulforhodamine B assay; details: for CC50: read-out: LC50 (the source's name); outline: as §2
[14] = system: COLO 205; test: Growth inhibition of human COLO 205 cells incubated for 48 hrs by sulforhodamine B assay
Outline: (§3)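 NCI Developmental Therapeutics Program NCI60 panel. Compounds that were active in the 10 µM one-dose screen went on to dose–response testing. Growth at each concentration is expressed relative to untreated control (100%). GI50 (concentration giving 50% of maximal inhibition of proliferation) and TGI (concentration giving total growth inhibition) were derived from the curves.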

[15] = system: Malme-3M; test: Growth inhibition of human Malme-3M cells assessed as cell growth at 0.01 uM incubated for 48 hrs by sulforhodamine B assay relative to control; details: read-out: Activity
[16] = system: BT-549; test: Growth inhibition of human BT-549 cells incubated for 48 hrs by sulforhodamine B assay; details: for CC50: read-out: LC50 (the source's name); outline: as §3
[17] = system: COLO 205; test: Growth inhibition of human COLO 205 cells assessed as cell growth at 0.1 uM incubated for 48 hrs by sulforhodamine B assay relative to control; details: read-out: Activity; outline: as §3
[18] = system: CAKI-1; test: Growth inhibition of human CAKI-1 cells assessed as cell growth at 1 uM incubated for 48 hrs by sulforhodamine B assay relative to control; details: read-out: Activity; outline: as §3
[19] = system: HCT-116; test: Growth inhibition of human HCT-116 cells assessed as cell growth at 0.1 uM incubated for 48 hrs by sulforhodamine B assay relative to control; details: read-out: Activity
[20] = system: SNB-75; test: Growth inhibition of human SNB-75 cells assessed as cell growth at 0.01 uM incubated for 48 hrs by sulforhodamine B assay relative to control; details: read-out: Activity
[21] = system: 786-0; test: Growth inhibition of human 786-0 cells assessed as cell growth at 0.01 uM incubated for 48 hrs by sulforhodamine B assay relative to control; details: read-out: Activity; outline: as §3
[22] = system: NCI-H322M; test: Growth inhibition of human NCI-H322M cells assessed as cell growth at 100 uM incubated for 48 hrs by sulforhodamine B assay relative to control; details: read-out: Activity
[23] = system: SF-268; test: Growth inhibition of human SF-268 cells assessed as cell growth at 1 uM incubated for 48 hrs by sulforhodamine B assay relative to control; details: read-out: Activity
[24] = system: CCRF-CEM; test: Growth inhibition of human CCRF-CEM cells assessed as cell growth at 0.1 uM incubated for 48 hrs by sulforhodamine B assay relative to control; details: read-out: Activity; outline: as §3
[25] = system: A549; test: Growth inhibition of human A549/ATCC cells assessed as cell growth at 0.1 uM incubated for 48 hrs by sulforhodamine B assay relative to control; details: read-out: Activity; outline: as §3
[26] = system: PC-3; test: Growth inhibition of human PC-3 cells assessed as cell growth at 0.01 uM incubated for 48 hrs by sulforhodamine B assay relative to control; details: read-out: Activity
[27] = system: HCT-116; test: Growth inhibition of human HCT-116 cells assessed as cell growth at 100 uM incubated for 48 hrs by sulforhodamine B assay relative to control; details: read-out: Activity
[28] = system: A498; test: Growth inhibition of human A498 cells assessed as cell growth at 0.1 uM incubated for 48 hrs by sulforhodamine B assay relative to control; details: read-out: Activity; outline: as §3
[29] = system: OVCAR-5; test: Growth inhibition of human OVCAR-5 cells incubated for 48 hrs by sulforhodamine B assay; details: for CC50: read-out: LC50 (the source's name); outline: as §1
[30] = system: UO-31; test: Growth inhibition of human UO-31 cells assessed as cell growth at 0.1 uM incubated for 48 hrs by sulforhodamine B assay relative to control; details: read-out: Activity
[31] = system: SK-MEL-5; test: Growth inhibition of human SK-MEL-5 cells assessed as cell growth at 0.1 uM incubated for 48 hrs by sulforhodamine B assay relative to control; details: read-out: Activity
[32] = system: Malme-3M; test: Growth inhibition of human Malme-3M cells assessed as cell growth at 1 uM incubated for 48 hrs by sulforhodamine B assay relative to control; details: read-out: Activity
[33] = system: PC-3; test: Growth inhibition of human PC-3 cells incubated for 48 hrs by sulforhodamine B assay; details: for CC50: read-out: LC50 (the source's name); outline: as §1
[34] = system: NCI-H23; test: Growth inhibition of human NCI-H23 cells incubated for 48 hrs by sulforhodamine B assay; outline: as §2
[35] = system: SK-OV-3; test: Growth inhibition of human SK-OV-3 cells assessed as cell growth at 100 uM incubated for 48 hrs by sulforhodamine B assay relative to control; details: read-out: Activity

Cc1cc(C)c(NC(=O)c2sc3nc4c(cc3c2N)CN(Cc2ccccc2)CC4)c(C)c1 showed a growth at 1 µM [1] of 81%, a growth at 0.01 µM [2] of 86% and a growth at 0.1 µM [3] of 97%. For the same compound, the growth at 0.01 µM [4] was 99%, the growth at 100 µM [5] was 7% and the growth at 100 µM [6] was -10%. The growth at 1 µM [7] was 78%, the GI50 [8] was 1.83 µM and the LC50 [8] was over 100 µM. The TGI [8] was 10.7 µM, the GI50 [9] was 5.01 µM and the LC50 [9] was 50.9 µM. It also gave a TGI [9] of 18.1 µM, a growth at 0.01 µM [10] of 90% and a growth at 1 µM [11] of 97%. For the same compound, the growth at 100 µM [12] was 14%, the GI50 [13] was 8.65 µM and the TGI [13] was over 100 µM. The CC50 [13] was over 100 µM, the GI50 [14] was 2.98 µM and the LC50 (concentration killing 50% of cells) [14] was 68.8 µM. The TGI [14] was 10.1 µM, the growth at 0.01 µM [15] was 106% and the GI50 [16] was 4.05 µM. The TGI [16] was 57.6 µM, the CC50 [16] was over 100 µM and the growth at 0.1 µM [17] was 104%. It also gave a growth at 1 µM [18] of 76%, a growth at 0.1 µM [19] of 97% and a growth at 0.01 µM [20] of 82%. The growth at 0.01 µM [21] was 91%, the growth at 100 µM [22] was 39% and the growth at 1 µM [23] was 92%. The growth at 0.1 µM [24] was 97%, the growth at 0.1 µM [25] was 96% and the growth at 0.01 µM [26] was 94%. For the same compound, the growth at 100 µM [27] was -64%, the growth at 0.1 µM [28] was 91% and the GI50 [29] was 12.5 µM. The TGI [29] was over 100 µM, the CC50 [29] was over 100 µM and the growth at 0.1 µM [30] was 88%. For the same compound, the growth at 0.1 µM [31] was 93%, the growth at 1 µM [32] was 76% and the GI50 [33] was 3.13 µM. It also gave a TGI [33] of over 100 µM, a CC50 [33] of over 100 µM and a GI50 [34] of 4.51 µM. The LC50 (50% lethal concentration) [34] was over 100 µM, the TGI [34] was over 100 µM and the growth at 100 µM [35] was 16%.
COc1cccc(NC(=O)c2sc3nc4c(cc3c2N)CN(Cc2ccccc2)CC4)c1 showed a growth at 1 µM [1] of 72%, a growth at 0.01 µM [2] of 88% and a growth at 0.1 µM [3] of 96%. It also gave a growth at 0.01 µM [4] of 102%, a growth at 100 µM [5] of -71% and a growth at 100 µM [6] of -40%. For the same compound, the growth at 1 µM [7] was 57%, the GI50 [8] was 0.453 µM and the LC50 [8] was over 100 µM. For the same compound, the TGI [8] was 47.7 µM, the GI50 [9] was 4.09 µM and the LC50 [9] was over 100 µM. The TGI [9] was 43.5 µM, the growth at 0.01 µM [10] was 90% and the growth at 1 µM [11] was 95%. For the same compound, the growth at 100 µM [12] was 34%, the GI50 [13] was 25.2 µM and the TGI [13] was over 100 µM. For the same compound, the CC50 [13] was over 100 µM, the GI50 [14] was 7.55 µM and the LC50 (concentration killing 50% of cells) [14] was over 100 µM. For the same compound, the TGI [14] was 54.5 µM, the growth at 0.01 µM [15] was 97% and the GI50 [16] was 2.83 µM. It also gave a TGI [16] of 26.2 µM, a CC50 [16] of over 100 µM and a growth at 0.1 µM [17] of 98%. For the same compound, the growth at 1 µM [18] was 78%, the growth at 0.1 µM [19] was 96% and the growth at 0.01 µM [20] was 88%. It also gave a growth at 0.01 µM [21] of 90%, a growth at 100 µM [22] of 18% and a growth at 1 µM [23] of 91%. For the same compound, the growth at 0.1 µM [24] was 98%, the growth at 0.1 µM [25] was 93% and the growth at 0.01 µM [26] was 94%. For the same compound, the growth at 100 µM [27] was 2%, the growth at 0.1 µM [28] was 84% and the GI50 [29] was 36.9 µM. It also gave a TGI [29] of over 100 µM, a CC50 [29] of over 100 µM and a growth at 0.1 µM [30] of 92%. It also gave a growth at 0.1 µM [31] of 90%, a growth at 1 µM [32] of 57% and a GI50 [33] of 11.6 µM. The TGI [33] was 91.1 µM, the CC50 [33] was over 100 µM and the GI50 [34] was 7.18 µM. For the same compound, the LC50 (50% lethal concentration) [34] was over 100 µM, the TGI [34] was 49.2 µM and the growth at 100 µM [35] was -66%.
